pIC50: −log10 of the molar value. Active and inactive are the calls of the source. The rule behind the calls is not given here.
Columns and labels:
Mus musculus [1] = organism: Mus musculus; test: Antiprion activity against mouse prion protein RML infected mouse ScN2a cells assessed as proteinase K-resistant PrPSc level at 1 uM incubated for 5 days followed by proteinase K digestion by Western blot method relative to control
In short: (§1)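 RML-infected ScN2a cells were treated with 0.1, 1 and 10 μM for 5 days, with DMSO ≤0.1% final. Lysates (500 μg protein) were digested with 10 μg PK for 1 h at 37 °C, stopped with 2 mM PMSF and ultracentrifuged. Pellets were run on SDS-PAGE and immunoblotted with anti-PrP Fab W226, with ECL detection. Densitometry gave PK-resistant PrPSc over total PrP, with untreated set to 100%. Three independent experiments.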

[2] = Cytotoxicity against mouse ScN2a cells assessed as cell viability at 10 uM after 5 days by MTT assay relative to control; format: cell-based; details: read-out: Activity
In short: (§2)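 ScN2a cells were seeded in MEM at 2.5×10^4 cells/mL and allowed to settle for 2 h. Compounds (DMSO stock, diluted in EtOH then medium) were added at 0.1, 1 and 10 μM for 5 days at 37 °C under 5% CO2. MTT (5 mg/mL) was applied for 3 h and solubilized with DMSO/2-propanol. Plates were read at 570/690 nm. Viability is given as % of untreated control, mean ± SD of three independent experiments.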

[3] = Cytotoxicity against mouse ScN2a cells assessed as cell viability at 1 uM after 5 days by MTT assay relative to control; format: cell-based; details: read-out: Activity; in short: as §2
[4] = Cytotoxicity against mouse ScN2a cells assessed as cell viability at 0.1 uM after 5 days by MTT assay relative to control; format: cell-based; details: read-out: Activity; in short: as §2
N2a = test: Effect on cellular prion protein level in mouse N2A cells up to 10 uM incubated for 5 days by Western blot method; format: functional, cell-based
In short: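 Non-infected N2a cells were treated at 0.1, 1 and 10 μM for 5 days. Lysates (50 µg protein, no PK digestion) were immunoblotted with anti-PrP Fab W226. PrPC was normalized to actin, with untreated controls set to 100%. Done in triplicate.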

Mus musculus [5] = organism: Mus musculus; test: Antiprion activity against mouse prion protein RML infected mouse ScN2a cells assessed as proteinase K-resistant PrPSc level at 0.1 uM incubated for 5 days followed by proteinase K digestion by Western blot method relative to control; in short: as §1
Mus musculus [6] = organism: Mus musculus; test: Antiprion activity against mouse prion protein RML infected mouse ScN2a cells assessed as proteinase K-resistant PrPSc level at 10 uM incubated for 5 days followed by proteinase K digestion by Western blot method relative to control; in short: as §1
Mus musculus [7] = organism: Mus musculus; test: Binding affinity to proteinase K sensitive cellular prion protein in mouse N2A cells incubated for 8 mins by fluorescence confocal microscopic method; format: cell-based
In short: (§3)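 N2a or ScN2a cells were grown on coverslips for 24 h, then fixed and permeabilized (4% formaldehyde/0.1% Triton X-100, 1 h, RT) and denatured with 6 M GdnHCl for 10 min. Where PK was used: 20 µg/mL for 15 min at 37 °C, stopped with PMSF. After NGS blocking, cells were stained with compound at 0.025% in 80% EtOH for 8 min at RT. Imaging was by confocal microscopy with a FITC filter.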

Mus musculus [8] = organism: Mus musculus; test: Binding affinity to PrPSc aggregates in mouse prion protein RML infected mouse ScN2a cells incubated for 8 mins followed by proteinase K digestion using FITC filter by fluorescence confocal microscopic method; in short: as §3
[9] = Antiprion activity against mouse prion protein RML infected mouse ScGT1 cells assessed as reduction in proteinase K-resistant PrPSc level incubated for 7 days followed by proteinase K digestion by ELISA; details: ScGT1, 168 h
[10] = Cytotoxicity against mouse ScN2a cells assessed as growth inhibition at 1 uM after 5 days by MTT assay relative to control; format: cell-based; details: read-out: GI; in short: as §2

Compound | Activity (Mus musculus [1]) | viability at 120 h, 10 µM [2] | viability at 120 h, 1 µM [3] | viability at 120 h, 0.1 µM [4] | Activity (N2a) | Activity (Mus musculus [5]) | Activity (Mus musculus [6]) | Activity (Mus musculus [7]) | Activity (Mus musculus [8]) | pIC50 [9] | inhibition at 120 h, 1 µM [10]
C1=CC2=NC(N/N=C/c3ccc4ccccc4n3)=C3CC=CN3C2C=C1 (centres undefined) | 47% | 90.9% | 94.8% | 87.6% | inactive | 54% | 34% |  |  |  | 
C1=CC2C(=NC(N/N=C/c3ccnc4ccccc34)=C3CC=CN32)N=C1 (centres undefined) | 144% | 75.6% | 98.6% | 104% | inactive | 128% | 83% |  |  |  | 
FC1=CC2=NC(N/N=C/c3ccnc4ccccc34)=C3NC=CN3C2C=C1 (centres undefined) | 34% | 72.9% | 92.6% | 87.7% | inactive | 76% | 31% |  |  |  | 
C1=CC2=NC(N/N=C/c3ccnc4ccccc34)=C3NC=CN3C2C=C1 (centres undefined) | 131% | 83.2% | 98.5% | 94.4% | inactive | 178% | 30% |  |  |  | 
CC1=CC2=NC(N/N=C/c3ccnc4ccccc34)=C3CC=CN3C2C=C1C (centres undefined) | 100% | 86.5% | 98.6% | 96.7% | inactive | 137% | 29% |  |  |  | 
COC1=CC2=NC(N/N=C/c3ccnc4ccccc34)=C3CC=CN3C2C=C1 (centres undefined) | 35% | 83.3% | 96.3% | 107% | inactive | 76% | 9% | inactive | Active | 5.80 | 
c1ccc2c(NCCCCCCCCNc3c4c(nc5ccccc35)CCCC4)c3c(nc2c1)CCCC3 |  |  | 0.7% |  |  |  |  |  |  |  | > 20%
C(=C\c1ccco1)/NNc1nc2ccccc2n2cccc12 | 86% | 71.4% | 88.5% | 96.8% | inactive | 105% | 35% |  |  |  | 
Cc1ccc2c(c1)sc(-c1ccc(N(C)C)cc1)[n+]2C |  |  |  |  |  |  |  |  | Active |  | 
C1=CC2=NC(N/N=C/c3ccnc4ccccc34)=C3CC=CN3C2C=C1 (centres undefined) | 78% | 87% | 88.3% | 92.3% | inactive | 90% | 27% |  |  |  | 
COC(=O)C1=CC2=NC(N/N=C/c3ccc4ccccc4n3)=C3CC=CN3C2C=C1 (centres undefined) |  | 45.4% | 88.2% | 92.6% |  |  |  |  |  |  | > 20%
CN(CCCCNc1c2c(nc3ccccc13)CCCC2)CCCNc1c2c(nc3ccccc13)CCCC2 |  |  | 76.9% |  |  |  |  |  |  |  | > 20%
COC(=O)C1=CC2=NC(N/N=C/c3ccnc4ccccc34)=C3CC=CN3C2C=C1 (centres undefined) | 131% | 67.1% | 89.3% | 72.6% | inactive | 104% | 30% |  |  |  | 
COc1ccc2c(C)cc(N/N=C/c3ccnc4ccccc34)nc2c1 | 77% | 83.8% | 84.8% | 93.9% | inactive | 88% | 13% |  |  |  | 
C(=C\c1cccs1)/NNc1nc2ccccc2n2cccc12 | 79% | 80.7% | 81.9% | 78.9% | inactive | 88% | 72% |  |  |  | 

Source: ChEMBL document CHEMBL3994584, “Identification of novel fluorescent probes preventing PrPSc replication in prion diseases” (Eur J Med Chem, 2017)
